Experimental data published in ChEMBL document CHEMBL1629563, “Pharmacokinetic and safety evaluation of BILR 355, a second-generation nonnucleoside reverse transcriptase inhibitor, in healthy volunteers” (Antimicrob Agents Chemother, 2008).

Experiments:
Homo sapiens [1] = assay: Toxicity in healthy human assessed as occurrence of flatulence at 12.5 mg, po administered as single dose relative to control; format: organism-based; conditions: in vivo
Homo sapiens [2] = assay: Toxicity in healthy human assessed as occurrence of vomiting at 12.5 mg, po administered as single dose relative to control; format: organism-based; conditions: in vivo
[3] = Tmax in healthy human at 50 mg, po administered as single dose; format: ADME, organism-based; conditions: in vivo
[4] = Apparent volume of distribution in terminal phase in healthy human at 50 mg, po administered as single dose; format: ADME, organism-based; conditions: in vivo, read-out: Vz/F
Procedure, shortened: (§1)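 Single fasting oral dose of BILR 355 in PEG solution with 200 ml tap water, given to healthy males. Standard breakfast came 60-90 min after the dose. EDTA plasma was sampled predose to 144 h, stored below −18°C and assayed by LC-MS/MS after protein precipitation. Noncompartmental analysis gave Vz/F. Vss/F = CL/F·(MRTp.o. − 1/Ka), with Ka from compartmental modelling.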

[5] = Apparent volume of distribution in terminal phase in healthy human at 75 mg, po administered as single dose coadministered with 100 mg of ritonavir; format: ADME, organism-based; conditions: in vivo, read-out: Vz/F
Procedure, shortened: (§2)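 Healthy male volunteers, fasted overnight, got one oral dose of BILR 355 in PEG solution with 200 ml water. Ritonavir 100 mg was given 10 h before and again with the dose. Plasma was sampled (EDTA) from predose to 144 h and assayed by validated LC-MS/MS. Cmax and Vz/F came from noncompartmental analysis. Vss/F = CL/F·(MRTp.o. − 1/Ka), with Ka from compartmental modelling.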

Homo sapiens [6] = assay: Toxicity in healthy human assessed as occurrence of palpitations at 12.5 mg, po administered as single dose relative to control; format: organism-based; conditions: in vivo
[7] = Cmax in healthy human at 62.5 mg, po administered as single dose coadministered with 100 mg of ritonavir by high-pressure liquid chromatography-tandem mass spectrometry/mass spectrometry method; format: ADME, organism-based; set-up: dose 62.5 mg, route oral; conditions: in vivo; procedure, shortened: as §2
[8] = Apparent volume of distribution in terminal phase in healthy human at 100 mg, po administered as single dose; format: ADME, organism-based; conditions: in vivo, read-out: Vz/F; procedure, shortened: as §1
[9] = Apparent volume of distribution in terminal phase in healthy human at 5 mg, po administered as single dose coadministered with 100 mg of ritonavir; format: ADME, organism-based; conditions: in vivo, read-out: Vz/F; procedure, shortened: as §2
Homo sapiens [10] = assay: Toxicity in healthy human assessed as occurrence of nausea at 5 mg, po administered as single dose relative to control; format: organism-based; conditions: in vivo
[11] = AUC (0 to last) in healthy human at 25 mg, po administered as single dose; format: ADME, organism-based; set-up: dose 25 mg, route oral, time 0 - last; conditions: plasma
Procedure, shortened: (§3)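 Healthy male volunteers, six active plus two placebo per dose group, single oral dose in PEG solution with 200 ml water after overnight fast; breakfast 60 to 90 min post-dose. EDTA plasma sampled predose to 144 h. Assayed by validated LC-MS/MS after protein precipitation. Noncompartmental analysis, AUC by linear up/log down trapezoidal rule; Vss = CL/F·(MRTp.o. − 1/Ka).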

[12] = Cmax in healthy human at 25 mg, po administered as single dose coadministered with 100 mg of ritonavir by high-pressure liquid chromatography-tandem mass spectrometry/mass spectrometry method; format: ADME, organism-based; set-up: dose 25 mg, route oral; conditions: in vivo; procedure, shortened: as §2
Homo sapiens [13] = assay: Toxicity in healthy human assessed as occurrence of migraine at 50 mg, po administered as single dose relative to control; format: organism-based; conditions: in vivo
Homo sapiens [14] = assay: Toxicity in healthy human assessed as occurrence of migraine at 12.5 mg, po administered as single dose relative to control; format: organism-based; conditions: in vivo
[15] = Drug excretion in healthy human urine assessed as unchanged drug at 5 mg, po administered as single dose by high-pressure liquid chromatography-tandem mass spectrometry/mass spectrometry method; format: ADME, organism-based; conditions: read-out: Drug uptake
Procedure, shortened: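 Urine was collected by weight after one oral dose of BILR 355 in PEG solution in fasted healthy males. Intervals were predose blank, 0-6, 6-24 and 24-72 h, with the bladder voided before each. Aliquots were stored at −20°C and assayed by LC-MS/MS. fe = amount of unchanged drug excreted (Ae) as a percentage of the administered dose.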

Homo sapiens [16] = assay: Toxicity in healthy human assessed as occurrence of fatigue at 25 mg, po administered as single dose relative to control; format: organism-based; conditions: in vivo
Homo sapiens [17] = assay: Toxicity in healthy human assessed as occurrence of palpitations at 75 mg, po administered as single dose relative to control; format: organism-based; conditions: in vivo
[18] = Mean residence time in healthy human at 50 mg, po administered as single dose coadministered with 100 mg of ritonavir; format: ADME, organism-based; conditions: in vivo
Homo sapiens [19] = assay: Toxicity in healthy human assessed as occurrence of headache at 100 mg, po administered as single dose relative to control; format: organism-based; conditions: in vivo
[20] = Renal clearance in healthy human at 62.5 mg, po administered as single dose coadministered with 100 mg of ritonavir by high-pressure liquid chromatography-tandem mass spectrometry/mass spectrometry method; format: ADME, organism-based, Kidney; conditions: in vivo, read-out: CL_renal (converted)
Homo sapiens [21] = assay: Toxicity in healthy human assessed as occurrence of nausea at 12.5 mg, po administered as single dose relative to control; format: organism-based; conditions: in vivo
[22] = AUC (0 to infinity) in healthy human at 100 mg, po administered as single dose; format: ADME, organism-based; set-up: dose 100 mg, time infinity, route oral; conditions: plasma; procedure, shortened: as §3
[23] = AUC (0 to last) in healthy human at 75 mg, po administered as single dose coadministered with 100 mg of ritonavir; format: ADME, organism-based; set-up: dose 75 mg, route oral, time 0 - last; conditions: plasma
Procedure, shortened: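 Healthy male volunteers, fasted. Ritonavir 100 mg given 10 h before and again together with single oral BILR 355 in PEG solution. EDTA plasma sampled predose to 144 h. LC-MS/MS assay after protein precipitation. Noncompartmental analysis, AUC by linear up/log down trapezoidal rule; Vss = CL/F·(MRTp.o. − 1/Ka).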

Homo sapiens [24] = assay: Toxicity in healthy human assessed as occurrence of maculopapular rash at 12.5 mg, po administered as single dose coadministered with 100 mg of ritonavir; format: organism-based; conditions: in vivo
[25] = Apparent volume of distribution at steady state in healthy human at 75 mg, po administered as single dose; format: ADME, organism-based; conditions: in vivo, read-out: Vss/F; procedure, shortened: as §1
Homo sapiens [26] = assay: Toxicity in healthy human assessed as occurrence of abdominal pain at 1 mg, po administered as single dose relative to control; format: organism-based, Abdomen; conditions: in vivo
[27] = Apparent volume of distribution in terminal phase in healthy human at 50 mg, po administered as single dose coadministered with 100 mg of ritonavir; format: ADME, organism-based; conditions: in vivo, read-out: Vz/F; procedure, shortened: as §2
Homo sapiens [28] = assay: Toxicity in healthy human assessed as occurrence of frequent bowel movements at 5 mg, po administered as single dose relative to control; format: organism-based; conditions: in vivo
Homo sapiens [29] = assay: Toxicity in healthy human assessed as occurrence of palpitations at 1 mg, po administered as single dose relative to control; format: organism-based; conditions: in vivo
[30] = Apparent volume of distribution in terminal phase in healthy human at 87.5 mg, po administered as single dose coadministered with 100 mg of ritonavir; format: ADME, organism-based; conditions: in vivo, read-out: Vz/F; procedure, shortened: as §2
[31] = Mean residence time in healthy human at 25 mg, po administered as single dose; format: ADME, organism-based; conditions: in vivo
Homo sapiens [32] = assay: Toxicity in healthy human assessed as occurrence of nausea at 100 mg, po administered as single dose relative to control; format: organism-based; conditions: in vivo
Homo sapiens [33] = assay: Toxicity in healthy human assessed as occurrence of maculopapular rash at 75 mg, po administered as single dose relative to control; format: organism-based; conditions: in vivo
Homo sapiens [34] = assay: Toxicity in healthy human assessed as occurrence of diarrhea at 62.5 mg, po administered as single dose coadministered with 100 mg of ritonavir; format: organism-based; conditions: in vivo

`CCN1c2ncc(CCOc3cc[n+]([O-])c4ccccc34)cc2C(=O)N(C)c2cccnc21` [BILR 355] gave an Activity (Homo sapiens [1]) of 0%, an Activity (Homo sapiens [2]) of 0% and a Tmax [3] of 0.667 h. The Vd/F [4] was 460 L, the Vd/F [5] was 108 L and the Activity (Homo sapiens [6]) was 0%. For the same compound, the Cmax [7] was 653 ng/mL, the Vd/F [8] was 213 L and the Vd/F [9] was 153 L. For the same compound, the Activity (Homo sapiens [10]) was 0%, the AUC(0-t) [11] was 128 ng·h/mL and the Cmax [12] was 226 ng/mL. It also gave an Activity (Homo sapiens [13]) of 0%, an Activity (Homo sapiens [14]) of 0% and a dose excreted [15] of 0.172%. It also gave an Activity (Homo sapiens [16]) of 0%, an Activity (Homo sapiens [17]) of 16.7% and an MRT [18] of 16.7 h. It also gave an Activity (Homo sapiens [19]) of 0%, a CL renal [20] of 7.17 mL/min and an Activity (Homo sapiens [21]) of 0%. It also gave an AUC(0-inf) [22] of 1310 ng·h/mL, an AUC(0-t) [23] of 12100 ng·h/mL and an Activity (Homo sapiens [24]) of 0%. The Vd/F [25] was 608 L, the Activity (Homo sapiens [26]) was 0% and the Vd/F [27] was 129 L. It also gave an Activity (Homo sapiens [28]) of 0%, an Activity (Homo sapiens [29]) of 0% and a Vd/F [30] of 114 L. For the same compound, the MRT [31] was 4.52 h, the Activity (Homo sapiens [32]) was 0% and the Activity (Homo sapiens [33]) was 0%. For the same compound, the Activity (Homo sapiens [34]) was 0%.
